Source: ChEMBL document CHEMBL5724801, “EUbOPEN Chemogenomics Library - Multiplex” (2024)
Where “and” joins values, the source holds several entries; their conditions need not be identical. Identical values can stand only once.

System: HEK-293T
Assay: Multiplex assay against HEK293T
Format: toxicity, cell-based
Conditions: human
Outline: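 Per cents of healthy-nucleus cells form the tubulin, mitochondrial-mass and membrane-permeability phenotype values. Live cells were stained at seeding with Hoechst33342, BioTracker Green Microtubule Cytoskeleton Dye, MitoTracker Red and Annexin V Alexa Fluor 680. After compound addition they were imaged on a CQ1 microscope at 37°C and 5% CO2, and CellPathfinder machine-learning gating split them into Hoechst high-intensity objects or normal cells, normal cells into healthy, pyknosed or fragmented nuclei, and pyknosed cells into mitotic or apoptotic.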

[1] = 12 h, 1 µM, compound concentration 1 uM
[2] = 12 h, 10 µM, compound concentration 10 uM
[3] = 24 h, 1 µM, compound concentration 1 uM
[4] = 24 h, 10 µM, compound concentration 10 uM
[5] = 48 h, 1 µM, compound concentration 1 uM
[6] = 48 h, 10 µM, compound concentration 10 uM

SMILES: Nc1nc(-c2ccco2)c2cnn(Cc3ccccc3F)c2n1
- Population Apoptotic (%) [1]: 37% and 36%
- Population Fragmented Nuclei (%) [1]: 6% and 5%
- Population Healthy Nuclei (%) [1]: 76% and 81%
- Population Hoechst High Intensity Objects (%) [1]: 9% and 11%
- Population Membrane Permeable-Phenotype (%) [1]: 0%
- Population Mitochondria Different-Phenotype (%) [1]: 58% and 64%
- Population Mitotic Cells (%) [1]: 62% and 63%
- Population Normal (%) [1]: 90% and 88%
- Population Pyknosed Nuclei (%) [1]: 16% and 13%
- Population Tubulin-Different-Phenotype (%) [1]: 41% and 23%
- Total Cell Count [1]: 300 and 404
- Population Apoptotic (%) [2]: 33% and 40%
- Population Fragmented Nuclei (%) [2]: 7% and 6%
- Population Healthy Nuclei (%) [2]: 73% and 76%
- Population Hoechst High Intensity Objects (%) [2]: 8% and 12%
- Population Membrane Permeable-Phenotype (%) [2]: 0%
- Population Mitochondria Different-Phenotype (%) [2]: 61% and 68%
- Population Mitotic Cells (%) [2]: 66% and 60%
- Population Normal (%) [2]: 91% and 87%
- Population Pyknosed Nuclei (%) [2]: 19% and 17%
- Population Tubulin-Different-Phenotype (%) [2]: 43% and 26%
- Total Cell Count [2]: 306 and 265
- Population Apoptotic (%) [3]: 30% and 28%
- Population Fragmented Nuclei (%) [3]: 7% and 9%
- Population Healthy Nuclei (%) [3]: 77% and 81%
- Population Hoechst High Intensity Objects (%) [3]: 7% and 5%
- Population Membrane Permeable-Phenotype (%) [3]: 0%
- Population Mitochondria Different-Phenotype (%) [3]: 36% and 46%
- Population Mitotic Cells (%) [3]: 69% and 71%
- Population Normal (%) [3]: 92% and 94%
- Population Pyknosed Nuclei (%) [3]: 15% and 9%
- Population Tubulin-Different-Phenotype (%) [3]: 26% and 17%
- Total Cell Count [3]: 396 and 514
- Population Apoptotic (%) [4]: 38% and 35%
- Population Fragmented Nuclei (%) [4]: 11%
- Population Healthy Nuclei (%) [4]: 67%
- Population Hoechst High Intensity Objects (%) [4]: 6% and 10%
- Population Membrane Permeable-Phenotype (%) [4]: 2% and 0%
- Population Mitochondria Different-Phenotype (%) [4]: 52% and 59%
- Population Mitotic Cells (%) [4]: 61% and 64%
- Population Normal (%) [4]: 93% and 89%
- Population Pyknosed Nuclei (%) [4]: 21%
- Population Tubulin-Different-Phenotype (%) [4]: 31% and 23%
- Total Cell Count [4]: 334 and 328
- Population Apoptotic (%) [5]: 32% and 28%
- Population Fragmented Nuclei (%) [5]: 12% and 14%
- Population Healthy Nuclei (%) [5]: 75% and 78%
- Population Hoechst High Intensity Objects (%) [5]: 3% and 4%
- Population Membrane Permeable-Phenotype (%) [5]: 1%
- Population Mitochondria Different-Phenotype (%) [5]: 31% and 21%
- Population Mitotic Cells (%) [5]: 67% and 71%
- Population Normal (%) [5]: 96% and 95%
- Population Pyknosed Nuclei (%) [5]: 12% and 7%
- Population Tubulin-Different-Phenotype (%) [5]: 18% and 14%
- Total Cell Count [5]: 641 and 769
- Population Apoptotic (%) [6]: 36% and 28%
- Population Fragmented Nuclei (%) [6]: 16% and 13%
- Population Healthy Nuclei (%) [6]: 73% and 74%
- Population Hoechst High Intensity Objects (%) [6]: 7%
- Population Membrane Permeable-Phenotype (%) [6]: 0%
- Population Mitochondria Different-Phenotype (%) [6]: 42% and 43%
- Population Mitotic Cells (%) [6]: 63% and 71%
- Population Normal (%) [6]: 92%
- Population Pyknosed Nuclei (%) [6]: 9% and 12%
- Population Tubulin-Different-Phenotype (%) [6]: 19% and 15%
- Total Cell Count [6]: 412 and 398

SMILES: CCn1c(-c2nonc2N)nc2c(C#CC(C)(C)O)ncc(OCC3CCCNC3)c21 (stereo not given)
- Population Apoptotic (%) [1]: 10.29% and 11.11%
- Population Fragmented Nuclei (%) [1]: 2.35% and 5.52%
- Population Hoechst High Intensity Objects (%) [1]: 0.29% and 0%
- Population Membrane Permeable-Phenotype (%) [1]: 0%
- Population Mitochondria Different-Phenotype (%) [1]: 31.65% and 45.45%
- Population Mitotic Cells (%) [1]: 89.71% and 88.89%
- Population Normal (%) [1]: 99.71% and 100%
- Population Pyknosed Nuclei (%) [1]: 51.32% and 86.9%
- Total Cell Count [1]: 342 and 145
- Population Apoptotic (%) [2]: 15.66% and 20.38%
- Population Fragmented Nuclei (%) [2]: 0.98% and 2.91%
- Population Hoechst High Intensity Objects (%) [2]: 1.92% and 0%
- Population Membrane Permeable-Phenotype (%) [2]: 0%
- Population Mitochondria Different-Phenotype (%) [2]: 33.96% and 20%
- Population Mitotic Cells (%) [2]: 84.34% and 79.62%
- Population Normal (%) [2]: 98.08% and 100%
- Population Pyknosed Nuclei (%) [2]: 64.5% and 91.28%
- Population Tubulin-Different-Phenotype (%) [2]: 48.11% and 40%
- Total Cell Count [2]: 313 and 172
- Population Apoptotic (%) [3]: 27.07% and 20.59%
- Population Fragmented Nuclei (%) [3]: 1.2% and 4.2%
- Population Healthy Nuclei (%) [3]: 58.73% and 24.48%
- Population Hoechst High Intensity Objects (%) [3]: 0.3% and 0%
- Population Membrane Permeable-Phenotype (%) [3]: 1.54% and 0%
- Population Mitochondria Different-Phenotype (%) [3]: 34.87% and 20%
- Population Mitotic Cells (%) [3]: 72.93% and 79.41%
- Population Normal (%) [3]: 99.7% and 100%
- Population Pyknosed Nuclei (%) [3]: 40.06% and 71.33%
- Total Cell Count [3]: 333 and 143
- Population Apoptotic (%) [4]: 43.87% and 34.93%
- Population Fragmented Nuclei (%) [4]: 1.02% and 3.07%
- Population Hoechst High Intensity Objects (%) [4]: 1.01% and 0%
- Population Membrane Permeable-Phenotype (%) [4]: 0%
- Population Mitochondria Different-Phenotype (%) [4]: 55.56% and 50%
- Population Mitotic Cells (%) [4]: 56.13% and 65.07%
- Population Normal (%) [4]: 98.99% and 100%
- Population Pyknosed Nuclei (%) [4]: 52.9% and 89.57%
- Population Tubulin-Different-Phenotype (%) [4]: 82.22% and 41.67%
- Total Cell Count [4]: 296 and 163
- Population Apoptotic (%) [5]: 16.67% and 24.05%
- Population Fragmented Nuclei (%) [5]: 1.43% and 3.95%
- Population Healthy Nuclei (%) [5]: 81.46% and 51.41%
- Population Hoechst High Intensity Objects (%) [5]: 0.32% and 0.56%
- Population Membrane Permeable-Phenotype (%) [5]: 3.89% and 2.2%
- Population Mitochondria Different-Phenotype (%) [5]: 59.34% and 63.74%
- Population Mitotic Cells (%) [5]: 83.33% and 75.95%
- Population Normal (%) [5]: 99.68% and 99.44%
- Population Pyknosed Nuclei (%) [5]: 17.12% and 44.63%
- Population Apoptotic (%) [6]: 73.58% and 71.96%
- Population Fragmented Nuclei (%) [6]: 1.19% and 2.01%
- Population Healthy Nuclei (%) [6]: 56.75% and 26.17%
- Population Hoechst High Intensity Objects (%) [6]: 1.18% and 0%
- Population Membrane Permeable-Phenotype (%) [6]: 2.8% and 0%
- Population Mitochondria Different-Phenotype (%) [6]: 97.2% and 92.31%
- Population Mitotic Cells (%) [6]: 26.42% and 28.04%
- Population Normal (%) [6]: 98.82% and 100%
- Population Pyknosed Nuclei (%) [6]: 42.06% and 71.81%
- Population Tubulin-Different-Phenotype (%) [6]: 70.63% and 92.31%
- Total Cell Count [6]: 255 and 149
